# In the library only some 4.9% were active in any assay of this set; here they are far more common.
# STAT3 inh = reduces IL-6 driven STAT3 reporter signal; hit rate 0.89% among 190,000; inhibition, % at 5.5 µM; U3A cells, IL-6 STAT3-luciferase reporter, luminescence; host cell line lacks STAT1;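 active = inhibition above the mean inhibition across all screened compounds plus 3 SD, cut at about 44% in these data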;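 also: 0% = DMSO only wells and 100% = 100 µM nifuroxazide control wells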
# STAT3 act = increases IL-6 driven STAT3 reporter signal; U3A cells, IL-6 STAT3-luciferase reporter, luminescence; 100% = signal with IL-6 EC80 alone; activation (% of control), % at 5.6 µM; hit rate 0.91% among 190,000;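 active = activation above the screen-wide mean of compound activation plus 3 SD, cut at about 130% in these data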;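 also: 0% = background luminescence of wells with medium and substrate only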
#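 Material: STAT3-luciferase reporter U3A cells; Probe or stimulus: IL-6 (33 ng/mL); Incubation: compound pre-incubation 1 h before IL-6, then 6 h stimulation at 37 °C; Technique: luminescence from STAT3-driven luciferase reporter; Evaluation: % activation versus median of IL-6-stimulated wells; Controls: IL-6-only high control.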
# STAT1 act = increases IFN-gamma driven STAT1 reporter signal; NIH 3T3 STAT1-luciferase reporter, luminescence; 100% = IFN-gamma alone, no compound; activation (% of control), % at 5.5 µM; hit rate 2.6% among 200,000;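 active = activation above the screen-wide mean activation plus 3 SD, cut at about 130% in these data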;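 also: raw ratio to IFN-gamma control signal so 100% means no change and 0% no light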
# APP 5'UTR act = APP 5'UTR luciferase reporter activation; hit rate 1% among 190,000; activation, % at 2 µM; SH-SY5Y APP 5'UTR luciferase reporter, luminescence; zero percent = DMSO vehicle wells; AID 1276;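 active = activation above a set limit, based on mean plus 3 SD of controls, cut at about 140% in these data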
# STAT1 inh = inhibitors of IFN-gamma induced STAT1 signaling; hit rate 0.35% among 200,000; inhibition, % at 5.5 µM; NIH 3T3 STAT1-luciferase reporter, luminescence;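 active = inhibition above a set limit, the mean inhibition across all tested compounds plus 3 SD, cut at about 34% in these data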;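 also: 0% = IFN-gamma with DMSO and 100% = IFN-gamma with 300 µM nifuroxazide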
# NF-kB expr up = NF-kB expression increase, human neuronal cells | NF-kB reporter expression; stronger effect = higher value | hit rate 1.6% among 190,000 | fold change at 12.5 µM; in the data active = fold change above about 3.3
# * = called active by the depositor; x = not tested or not shown.
SMILES,STAT3 inh,STAT3 act,STAT1 act,APP 5'UTR act,STAT1 inh,NF-kB expr up
Cc1ccc2nc(-c3ccc(NC(=O)C(C)N4C(=O)c5ccccc5C4=O)cc3)sc2c1 (stereo unspecified),14,87,141*,75,-46,1.7
Clc1ccccc1-c1nnc(-c2cccs2)o1,1,101,143*,182*,-48,6*
CC1CC1C(=O)OCC(=O)Nc1ccc(N=Nc2ccccc2)cc1 (stereo unspecified),0,101,148*,143*,-53,5.9*
CC(C(=O)Nc1cccc(S(=O)(=O)N2CCOCC2)c1)N1CCN(c2ccc(F)cc2)CC1 (stereo unspecified),14,96,91,0,8,0.72
CCOc1cc(/C=N/N=C2/NC(=O)C(CC(=O)O)S2)ccc1OCc1ccc(Cl)cc1Cl (stereo unspecified),-5,110,97,-6,2,1.1
COC(=O)C1=C(C)N(Cc2cccnc2)C(=O)/C1=C\c1sccc1C,14,90,92,-16,7,1.3
O=C(Nc1cnc2sccn2c1=O)c1ccc(Cl)cc1Cl,42,68,132*,39,-35,1.5
COc1ccc(N2CC(NC(=O)NCC(C)C)CC2=O)cc1 (stereo unspecified),-1,99,103,-3,-3,1.6
COc1ccc2c(c1)[nH]c1c(N3CCN(Cc4ccc5c(c4)OCO5)CC3)ncnc12,77*,40,71,-3,32,0.35
Cc1cc(SCCOc2ccccc2)nc(N)n1,1,103,129*,3,-32,2.5
C[n+]1c(/C=C/c2ccc3c(c2)OCO3)ccc2ccccc21,14,94,115,185*,-18,0.58
CC(C)OC(=O)CC(=O)CSc1nc2c(cc1C#N)CCCCC2,6,98,115,58,-17,4.3*
COc1ccc(C(=O)Nc2nnc(-c3cccs3)s2)cc1,-72,157*,122,47,-23,3.3*
COc1ccc(CCNC(=O)c2cc(-c3cccs3)on2)cc1OC,4,104,102,-9,-3,2.3
O=C(CCC1CCCN(C(=O)c2ccoc2)C1)NCc1ccccc1F (stereo unspecified),3,101,116,-5,-19,1.1
CCn1c(C)nc2cc(C(=O)NNS(=O)(=O)c3ccccc3F)ccc21,0,103,110,5,-12,1.5
CC1=NN(C(N)=S)C(=O)C1N=Nc1ccc(C)cc1C (stereo unspecified),-30,131,137*,58,-40,3.2
CC(=O)Nc1ccccc1OCC(=O)c1ccc2c(c1)OCO2,0,105,135*,123,-38,1.4
CC1CN(c2ccccc2)CCN1Cc1nc(Cc2ccccc2)no1 (stereo unspecified),3,100,94,-4,4,0.93
O=C(Nc1ccc(N2CCCC2)cc1)c1ccccc1F,6,95,149*,137*,-53,1.9
O=C(NC1CCCCCCC1)NC1CCCCC1,-17,119,132*,12,-36,2.7
CCN(CC)CCn1nc2c3c(cccc3c1=O)-c1ccccc1-2,-43,135*,230*,-68,-147,1.3
COC(=O)c1sccc1NC(=O)Nc1cccc(C(C)=O)c1,4,108,121,-11,-24,0.88
c1ccc(Cc2nn3c(C4COc5ccccc5O4)nnc3s2)cc1 (stereo unspecified),-41,135*,104,15,-5,1.7
Cc1ccc2cc(/C=N/NC(=O)c3ccccc3[N+](=O)[O-])c(Cl)nc2c1,26,80,92,9,7,0.98
SMILES,STAT3 inh,STAT3 act,STAT1 act,APP 5'UTR act,STAT1 inh,NF-kB expr up
O=C(/C=C\c1ccccc1[N+](=O)[O-])Nc1ccccc1,7,99,135*,73,-42,1.4
CC1=NN(c2ccccc2)C(=O)C1N=Nc1ccccc1 (stereo unspecified),-39,133*,109,95,-10,1.1
Cc1nn(Cc2ccc([N+](=O)[O-])cc2)c(=O)n1-c1cccc(Cl)c1,4,101,105,12,-8,1.5
Cc1ccc2[nH]c3c(N4CCCCCC4)ncnc3c2c1,68*,48,67,3,36*,0.59
Cc1ccc2ccc(C3C(=O)c4ccccc4C3=O)nc2c1,-74,165*,142*,145*,-45,x
COc1ccc(C(=O)N/C(=C\c2ccc3c(c2)OCO3)C(=O)Nc2cccc(C(=O)O)c2)cc1,3,98,102,-1,-4,1.1
Cc1ccc(-c2ccc(CCC(=O)O)n2NC(N)=S)cc1,9,96,96,6,4,1.1
O=c1[nH]c2ccccc2nc1/C=C/c1ccc(O)cc1,26,79,138*,81,-44,1
Cc1ccc(NC(=O)c2ccc([N+](=O)[O-])cc2Cl)nc1,14,91,136*,74,-41,1.7
COC(=O)c1sccc1NC(=O)C1C2C=CC(C2)C1C(=O)O (stereo unspecified),7,97,97,18,0,1.4
CC(=O)N1CCC(N(CCN2CCOCC2)C(=S)Nc2ccccc2C)CC1,3,95,94,-1,7,1.2
COc1ccc(NC(=O)Nc2ncccc2C)cc1,9,96,139*,13,-40,1.9
CC1=NN(c2ccccc2)C(=O)/C1=C/c1cccs1,-25,125,98,1,2,1
COC(=O)Nc1ccc(S(=O)(=O)N2CCCC(C(=O)N3CC(C)OC(C)C3)C2)cc1 (stereo unspecified),5,106,95,15,5,0.89
COc1cccc(-c2cc(=O)c3cc(NC(=O)c4ccccc4)ccc3[nH]2)c1,-15,110,101,-87,-1,0.99
S=c1[nH]c2ccccc2o1,-38,133*,94,-1,6,1.3
COc1ccc(OCc2cccc(C(=O)Nn3cc([N+](=O)[O-])cn3)c2)cc1,49*,61,21,25,88*,7.4*
O=C(CSc1ccccn1)Nc1ccc2ccccc2c1,6,95,132*,137*,-33,3
Fc1ccc(Nc2nc3ccccc3s2)cc1,0,105,146*,107,-46,3.3*
NC(=O)CN(N=Nc1cccc([N+](=O)[O-])c1)c1cccc([N+](=O)[O-])c1,13,91,92,-6,8,1.2
Cc1ccc(-c2nc(C)c(C(=O)O)s2)cc1,26,86,135*,143*,-40,2.8
Cc1nonc1C(=O)N/N=C/c1ccccc1,-12,110,132*,20,-34,1.1
CCn1c(=O)c(C)nn2c3ccccc3nc12,10,97,108,-12,-8,1
CCCCNC(=O)/C(C#N)=C/c1ccc(F)cc1F,12,94,102,28,-2,0.94
Cc1nn(-c2cccc(Cl)c2)nc1C(=O)O,8,94,107,-3,-7,1.5
CN1CCN(c2nc(-c3cc4ccccc4o3)cs2)CC1,-8,106,129*,109,-33,2.8
CC(Oc1ccc(Cl)cc1Cl)C(=O)OCn1nnc2ccccc2c1=O (stereo unspecified),8,98,104,11,-4,1.2
CCCCOC(=O)Nc1ccc(C)c(Cl)c1,16,90,143*,114,-47,2.9

# Assay outcomes: PubChem BioAssay, several laboratories
